This is a sample that favours compounds with a hit; in the whole collection about 2.5% have one here.
NR2E3 ag-1 – agonists of human nuclear receptor NR2E3; Q9Y5X4; inhibition of corepressor binding, % at 4.78 µM; hit rate 0.12% among 320,000; AID 2300; GST-NR2E3/biotin-RetCOR TR-FRET, 1536-well;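 active = percent inhibition above the cutoff of mean plus 3 SD of all tested compounds, set per screening campaign, cut at about 20% in these data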;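 also: 0% = DMSO wells and 100% = biotin wells as full block of FRET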
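Material: NR2E3–RetCOR corepressor complex / Incubation: Compound–protein incubation for 5 h at 4 °C / Dosing: compound at 4.8 µM, single dose / Detection: time-resolved FRET / Benchmarks: high control biotin, low control 0.6% DMSO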
bovine MsrA act – bovine methionine sulfoxide reductase A activation | purified bovine MsrA, absorbance read-out | activation, % at 10.6 µM | hit rate 0.3% among 360,000; in the data active = activation above about 7.5%;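 also: 0% = vehicle and 100% = reference activator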
NR2E3 ag-2 – agonists of human NR2E3 nuclear receptor. inhibition of corepressor binding, % at 3.98 µM. CHO-S Gal4-NCOR/VP16-NR2E3 two-hybrid, luciferase. hit rate 0.35% among 360,000;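 active = inhibition above the mean of all tested compounds plus 3 SD, cut at about 70% in these data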;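 also: 0% = DMSO with NR2E3 transfected cells and 100% = cells lacking NR2E3 construct; higher means lower luciferase signal from less NR2E3 corepressor binding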
MsrA inhibitor – bovine MsrA inhibition. inhibition, % at 15.5 µM. purified bovine MsrA, absorbance read-out. hit rate 0.75% among 360,000; in the data active = inhibition above about 4.5%;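 also: 0% = vehicle wells with enzyme and 100% = reference inhibitor wells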
GalR3 antag – antagonists of human GalR3; O60755; inhibition, % at 3 µM; hit rate 0.44% among 360,000; HEK293 GalR3-CNG cAMP membrane potential fluorescence; galR3 body fused to GalR1 C-terminus;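 active = inhibition above the screen-wide average plus 3 SD, cut at about 13% in these data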;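 also: forskolin and galanin both at EC90 stimulate the cells; cAMP rise reported by CNG channel membrane potential dye signal; 0% = forskolin plus galanin with DMSO and 100% = forskolin alone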
Target sequence (O60755 1-299 limits assumed): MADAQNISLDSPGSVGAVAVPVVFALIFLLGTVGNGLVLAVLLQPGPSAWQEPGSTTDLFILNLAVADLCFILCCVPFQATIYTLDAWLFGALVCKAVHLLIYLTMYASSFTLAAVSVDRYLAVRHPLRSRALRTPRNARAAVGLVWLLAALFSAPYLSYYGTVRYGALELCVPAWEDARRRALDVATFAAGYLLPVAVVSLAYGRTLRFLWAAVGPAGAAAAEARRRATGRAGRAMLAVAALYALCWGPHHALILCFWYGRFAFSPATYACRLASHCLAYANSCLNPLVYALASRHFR
NadD inh – inhibitors of Staphylococcus aureus NadD | purified NadD enzyme, colorimetric absorbance read-out | inhibition, % at 20 µM | hit rate 0.78% among 360,000; in the data active = inhibition above about 26%
NadD inh conf – confirmation of Staphylococcus aureus NadD inhibitors; purified S. aureus NadD, colorimetric enzyme assay; hit rate 13% among 2,000; inhibition, % at 20 µM; shares compounds with NadD inh; in the data active = inhibition mostly above about 42%, no sharp cut-off; inactive = mostly below about 42%
An asterisk follows results filed as active; . = no result shown.

SMILES	NR2E3 ag-1	bovine MsrA act	NR2E3 ag-2	MsrA inhibitor	GalR3 antag	NadD inh	NadD inh conf
Cc1cccc(N2CC(C(=O)Nc3nnc(SCCC4OCCO4)s3)CC2=O)c1 (stereo not given)	4	-2	-12	0	-2	41*	19
Cn1c(N)c(C(=O)COC(=O)c2cc(-c3ccco3)nc3ccccc23)c(=O)n(C)c1=O	.	-3	-22	0	-3	59*	74*
CC1(C)CC(=O)C2=C(C1)N=C1c3ccccc3C(=O)C1C2c1ccc(Cl)cc1 (stereo not given)	-2	-6	-3	1	2	27	.
O=C(/C=C/c1ccccc1)N1CCC(c2ccccc2)C1 (stereo not given)	1	-3	-201	0	-1	-1	.
CCn1c2ccccc2c2cc(NC(=O)CSc3nccc(=O)[nH]3)ccc21	2	-2	0	2	6	41*	50*
CCOC(=O)C(Oc1ccc2c(-c3ccc(OC)cc3)cc(=O)oc2c1C)c1ccccc1 (stereo not given)	2	-1	3	0	-3	1	.
CCN(C(=O)CN1C(=O)S/C(=C\c2cccc(Cl)c2)C1=O)C1CCS(=O)(=O)C1 (stereo not given)	0	-2	6	2	4	2	.
CCc1ccc(N2CSC3=C(C#N)C(c4cccs4)CC(=O)N3C2)cc1 (stereo not given)	10	-2	-16	.	.	72*	4
COc1ccc(NC(=O)CSC2=C(C#N)C(c3ccco3)C(C(=O)Nc3nc4ccccc4s3)=C(C)N2)cc1 (stereo not given)	-1	-2	-6	2	2	38*	11
NC(=O)NC(=O)C(Nc1ccc2c(c1)CCC2)c1ccccc1 (stereo not given)	2	-9	-29	1	-10	-3	.
CCN(CC)S(=O)(=O)c1cc(NS(=O)(=O)c2cc(Cl)ccc2Cl)ccc1C	-3	-7	12	-1	1	-4	.
COc1ccc(OCC(=O)Nc2ccc3oc(-c4ccncc4)nc3c2)cc1	0	-4	-1	1	-1	-3	.
O=C(CSC1=NCCS1)c1ccc(Cl)cc1	1	-3	-18	0	-4	-2	.
CC(=O)NCC(=O)OCC(=O)Nc1nc(-c2ccccc2)cs1	2	-4	-18	1	-3	-8	.
COc1cc(OC)cc(C2=Cc3ccccc3C(CC(=O)c3ccco3)N2c2ccc(-c3cccnc3)cc2)c1 (stereo not given)	.	-3	12	3	-5	35*	36
CCN(CC)c1nc2c3c(nc4c(c3c1C#N)CC(=O)N4c1ccc(Cl)cc1)NC(C)=N2	5	-3	-16	2	5	45*	27
S=c1nc(-c2ccc(Cl)cc2)[nH][nH]1	0	7	-39	-1	-6	2	.
O=C(Cn1c2ccccc2c(=O)c2ccccc21)N/N=C/c1cc([N+](=O)[O-])ccc1N1CCCCC1	1	-1	-20	-1	1	47*	9
O=C(N/N=C\C=C\c1ccco1)c1cc(-c2ccc3ccccc3c2)n[nH]1	0	-6	-152	2	-4	54*	69*
O=S(=O)(c1ccc(NC(=S)N/N=C/c2ccc(Oc3ccccc3)cc2)cc1)N1CCOCC1	5	-7	3	2	-2	28*	-3
Fc1cc(F)c(F)c(SCCc2ccncc2)c1F	2	-4	3	0	-5	25*	10
Cc1cccc(C)c1NC(=O)CNC(=O)c1c(C)nn(C)c1Cl	0	-3	3	0	-3	-1	.
CC(c1n[nH]c(=S)n1-c1ccc(F)cc1)N1CCCCC1 (stereo not given)	0	-3	-20	0	8	-2	.
CCN(CC)S(=O)(=O)c1ccc(C(=O)NNc2nc(-c3ccccc3)c3cc(Br)ccc3n2)cc1	4	1	18	0	3	35*	20
c1ccc(Sc2ccncc2)cc1	.	-2	10	1	-1	0	.
SMILES	NR2E3 ag-1	bovine MsrA act	NR2E3 ag-2	MsrA inhibitor	GalR3 antag	NadD inh	NadD inh conf
O=C1O[C@H]([C@@H](O)CO)C(O)=C1O	0	-1	-1	2	-3	35*	2
CC1CCc2c(sc(NC(=O)COC(=O)c3ccc(NC(=O)CC#N)cc3)c2C#N)C1 (stereo not given)	-5	-4	23	1	-2	36*	17
CC1(C)CC(=O)C(C=Nc2ccc(N)cc2)=C(O)C1	-7	-3	0	3	-5	5	.
O=C(COc1ncnc2sccc12)Nc1ccc(F)cc1F	3	-5	-23	-1	2	30*	9
Cc1ccccc1-c1nnn(CC(=O)Nc2ccc3c(c2)OCO3)n1	2	-1	4	1	-7	-3	.
Cc1cccc(N2CCN(c3ccc4cc(S(=O)(=O)N5CCCCC5)ccc4n3)CC2)c1C	-1	1	5	2	4	29*	21
Cc1cccc2c1N(C)C(=O)C2=O	5	2	-25	1	-6	-3	.
O=c1c2ccccc2sn1-c1ccc(S(=O)(=O)N2CCCC2)cc1	5	6	-17	-2	-5	22	.
COc1ccc(OCC(O)CN2CCc3ccccc3C2)cc1 (stereo not given)	0	-3	-8	0	-2	-4	.
CCn1c(SCC(=O)Nc2ccc3c(c2)OCO3)nc2c(c1=O)SC(C)C2 (stereo not given)	5	-3	25	1	-3	3	.
CCOc1cc(/C=C(/C#N)c2nc3ccccc3[nH]2)ccc1Oc1ccc([N+](=O)[O-])cn1	2	-3	-22	-1	-9	54*	9
Cc1[nH]c2ccc(C(=O)NCCCN3CCCCCC3)cc2c1C	-1	-4	13	0	0	29*	7
FC(F)(F)c1cc(Cl)c2nc(-c3ccco3)c(Cc3ccccc3C(F)(F)F)n2c1	.	-6	-8	-1	21*	43*	11
O=C(C1CC1c1ccccc1)N1CCOCC1 (stereo not given)	-6	-10	10	-1	-5	0	.
Cc1cc(C(=O)N/N=C/c2cc(Br)cc(Br)c2OC(=O)c2cccc(F)c2)n[nH]1	0	-2	0	1	-6	32*	13
C#CCOCCOCCOCCNc1nc(N2CCN(C(=O)CCCCCCCCCCNC(=O)[C@H]([C@@H](C)CC)n3cc(CCCCCN)nn3)CC2)nc(N2CCN(C(=O)CCCCCCCCCCNC(=O)[C@H](CO)n3cc(CCCCCN)nn3)CC2)n1	2	7	-28	.	.	21	.
CN(NC(=O)c1ccccc1Cl)c1ncc(C(F)(F)F)cc1Cl	0	-3	-2	-2	-2	-5	.
CNc1nn(-c2cccc(Cl)c2)nc1N	-3	-9	-75	2	1	3	.
